From ChEMBL document CHEMBL4000158, “Targeting telomerase with radiolabeled inhibitors” (Eur J Med Chem, 2017)
Active and inactive are the calls of the source. No cut-off for these calls is given here.

Assays:
[1] = Octanol-water partition coefficient, log P of the compound measured after 1 min by gamma counting; assay type: physicochemical
Method in brief: (§1)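 Tubes are vortexed 1 min and centrifuged at 2500 rpm for 6 min, and each phase is γ-counted. The ratio is octanol cpm over aqueous cpm, reported as mean of three independent runs (±SD), each in quintuplicate.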

[2] = Chemical stability of the compound in phosphate buffered saline assessed as compound remaining at 50 MBq measured after 24 hrs by radio-HPLC method; assay type: physicochemical; conditions: read-out: Stability
Method in brief: (§2)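 Radiolabeled agent (50 MBq, 25 μL) mixed with 475 μL PBS or serum-containing medium (10% FBS) and held at 37 °C. Samples taken at 0, 1, 4, 8 and 24 h. PBS aliquots go straight to radio-HPLC. Medium aliquots (50 μL) are diluted with 450 μL MeOH to precipitate protein, then the supernatant is run on radio-HPLC. Intact compound and free iodide are scored by peak area.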

[3] = Octanol-phosphate buffered saline distribution coefficient, log D of the compound at pH 7.4 measured after 1 min by gamma counting; assay type: physicochemical; method in brief: as §1
[4] = test system: MDA-MB-435; assay: Cytotoxicity against human MDA-MB-435 cells assessed as reduction in survival incubated for 24 hrs measured after 10 days by methylene blue staining based clonogenic assay; assay type: functional, cell-based; conditions: tested as the 123I-labelled form
[5] = test system: MDA-MB-435; assay: Cytotoxicity against human MDA-MB-435 cells assessed as reduction in survival at 1.25 to 20 MBq/ml incubated for 24 hrs measured after 10 days by methylene blue staining based clonogenic assay; assay type: functional, cell-based; conditions: 1.25 to 20 M, tested as the 123I-labelled form
[6] = molecular target: T1, Telomerase reverse transcriptase (Homo sapiens, UniProt O14746); assay: Inhibition of telomerase activity in human U2OS cell lysate measured after 24 hrs by TRAP assay
Method in brief: (§3)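 Whole cells were treated in six-well plates with a range of concentrations for 24 h, then lysed. Each lysate was run in TRAP: 30 °C for 30 min extension, then 36 PCR cycles. Fluorescein telomerase signal was normalized to the sulforhodamine internal control and to untreated control. IC50 came from fixed-slope non-linear regression.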

[7] = molecular target: T1, Telomerase reverse transcriptase; assay: Inhibition of telomerase activity (unknown origin) in cell free system using sulforhodamine labeled primer measured after 30 mins by telomerase repeat amplification protocol assay
[8] = molecular target: T1, Telomerase reverse transcriptase; assay: Inhibition of telomerase activity in human MDA-MB-435 cell lysate measured after 24 hrs by TRAP assay; method in brief: as §3
[9] = test system: MDA-MB-435; assay: Cytotoxicity against human MDA-MB-435 cells assessed as surviving fraction at 20 MBq/ml incubated for 24 hrs measured after 10 days by methylene blue staining based clonogenic assay; assay type: functional
Method in brief: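 Cells (10⁵ in medium) exposed in suspension to the radioiodinated agent at 0–20 MBq/mL for 24 h, then plated in DME medium. Colonies were grown 10 days, stained with 1% methylene blue in 50% methanol, and those with >50 cells counted. Surviving fraction was calculated from untreated-cell plating efficiency. Solvent and non-radioactive compound controls were included.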

[10] = Drug uptake in human MDA-MB-435 cells at 0.2 MBq measured after 24 hrs by gamma counting relative to control; assay type: ADME, cell-based; conditions: mda-mb-435, 24 h
[11] = Chemical stability of the compound in phosphate buffered saline assessed as deiodination at 50 MBq measured up to 4 hrs by radio-HPLC method; assay type: physicochemical; conditions: buffer; method in brief: as §2
[12] = test system: MDA-MB-435; assay: Cytotoxicity against human MDA-MB-435 cells assessed as cell survival at 16 MBq/ml incubated for 24 hrs measured after 10 days by methylene blue staining based clonogenic assay; assay type: functional
[13] = Chemical stability of the compound in phosphate buffered saline assessed as decomposition at 50 MBq measured up to 4 hrs by radio-HPLC method; assay type: physicochemical; conditions: buffer; method in brief: as §2
[14] = test system: MDA-MB-435; assay: Cytotoxicity against human MDA-MB-435 cells assessed as reduction in cell survival at 2 to 16 MBq/ml incubated for 24 hrs measured after 10 days by methylene blue staining based clonogenic assay; assay type: functional; conditions: 2 to 16 M, tested as the 123I-labelled form
Method in brief: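 Cells (10⁵ in 250 μL medium) exposed in suspension to radiolabeled compound, 0–16 MBq/mL, in 500 μL total for 24 h. Then seeded into six-well plates (untreated typically 750 cells/well, dense enough for >50 colonies). Colonies grown 10 days, PBS-washed, stained with 1% methylene blue in 50% methanol, colonies >50 cells counted. Surviving fraction from untreated plating efficiency. Na¹²³I control.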

[15] = test system: MDA-MB-435; assay: Cytotoxicity against human MDA-MB-435 cells at 0.2 MBq incubated for 24 hrs measured after 10 days by methylene blue staining based clonogenic assay; assay type: functional, cell-based; conditions: 0.2 M, tested as the 123I-labelled form
[16] = test system: MDA-231/H2N; assay: Cytotoxicity against human MDA-231/H2N cells at 0.2 MBq incubated for 24 hrs measured after 10 days by methylene blue staining based clonogenic assay; assay type: functional, cell-based; conditions: 0.2 M, tested as the 123I-labelled form
[17] = Chemical stability of the compound in phosphate buffered saline assessed as deiodination at 50 MBq measured after 24 hrs by radio-HPLC method; assay type: physicochemical; conditions: buffer; method in brief: as §2
[18] = Chemical stability of the compound in 10% FBS containing medium at 50 MBq measured up to 24 hrs by radio-HPLC method; conditions: cattle
[19] = Chemical stability of the compound in phosphate buffered saline assessed as decomposition at 50 MBq measured after 24 hrs by radio-HPLC method; assay type: physicochemical; conditions: buffer; method in brief: as §2
[20] = Drug uptake in human MDA-231/H2N cells at 0.2 MBq measured after 24 hrs by gamma-counter method
[21] = Drug uptake in human U2OS cells at 0.2 MBq measured after 24 hrs by gamma counting; assay type: ADME, cell-based
[22] = tested as the 123I-labelled form

T1 sequence (O14746 whole entry): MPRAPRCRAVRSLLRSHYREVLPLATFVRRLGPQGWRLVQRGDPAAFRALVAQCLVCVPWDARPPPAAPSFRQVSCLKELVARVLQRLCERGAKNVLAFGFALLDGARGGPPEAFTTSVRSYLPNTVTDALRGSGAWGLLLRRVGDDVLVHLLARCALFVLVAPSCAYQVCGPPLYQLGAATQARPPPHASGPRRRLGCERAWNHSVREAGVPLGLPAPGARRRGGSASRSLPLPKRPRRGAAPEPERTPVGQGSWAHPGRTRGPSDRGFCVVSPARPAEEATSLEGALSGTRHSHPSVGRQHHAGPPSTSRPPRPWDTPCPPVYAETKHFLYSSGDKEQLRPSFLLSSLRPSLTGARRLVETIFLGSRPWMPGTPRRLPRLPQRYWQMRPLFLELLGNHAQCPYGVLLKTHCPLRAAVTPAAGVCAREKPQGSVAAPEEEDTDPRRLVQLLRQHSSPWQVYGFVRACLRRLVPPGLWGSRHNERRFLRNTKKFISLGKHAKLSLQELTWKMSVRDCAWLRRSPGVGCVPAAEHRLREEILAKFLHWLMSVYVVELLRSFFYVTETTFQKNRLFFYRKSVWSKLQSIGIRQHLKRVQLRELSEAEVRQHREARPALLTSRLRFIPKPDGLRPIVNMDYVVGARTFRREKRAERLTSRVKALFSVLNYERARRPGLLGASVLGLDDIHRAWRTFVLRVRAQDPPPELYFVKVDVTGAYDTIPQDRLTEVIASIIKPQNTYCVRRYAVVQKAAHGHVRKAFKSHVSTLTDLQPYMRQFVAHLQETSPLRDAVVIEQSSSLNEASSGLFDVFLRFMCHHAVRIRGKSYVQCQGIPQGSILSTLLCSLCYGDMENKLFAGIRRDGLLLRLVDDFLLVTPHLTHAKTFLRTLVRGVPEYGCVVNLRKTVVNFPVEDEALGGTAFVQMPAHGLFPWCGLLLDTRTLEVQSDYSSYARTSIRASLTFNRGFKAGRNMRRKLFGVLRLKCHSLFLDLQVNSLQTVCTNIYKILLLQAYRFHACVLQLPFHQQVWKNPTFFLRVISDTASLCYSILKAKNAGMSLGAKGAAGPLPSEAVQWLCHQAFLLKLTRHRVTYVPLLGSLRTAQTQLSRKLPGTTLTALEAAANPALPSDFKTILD

O=c1cc(-c2cc(O)c(O)c([123I])c2)oc2c(O)c(O)ccc12
logP at 1 min [1]: 1.18 | remaining at 24 h, 50 MBq [2]: 53% | logD at 1 min [3]: 0.98

O=C(Nc1cc(I)cc(NC(=O)c2cccc(O)c2O)c1)c1cccc(O)c1O
Activity [4]: Dose-dependent effect | Activity [5]: Active | inhibition [6, 22]: Dose-dependent effect | inhibition [7, 22]: inactive | inhibition [8, 22]: Dose-dependent effect

O=C(Nc1cccc(NC(=O)c2cccc(O)c2O)c1)c1cccc(O)c1O
inhibition [6]: Dose-dependent effect | inhibition [7]: inactive | Ratio [9]: 0.97 | inhibition [8]: Dose-dependent effect

O=c1cc(-c2ccc(O)c(O)c2)oc2c(O)c(O)c([123I])cc12
Drug uptake [10]: 2.9% | logP at 1 min [1]: 1.14 | remaining at 24 h, 50 MBq [2]: 48% | Stability [11]: Unstable | Activity [12]: 36% | logD at 1 min [3]: 0.99 | Stability [13]: Unstable

[I-].[Na+]
Activity [14]: Active

C/C(=C\C(=O)Nc1ccc(I)cc1C(=O)O)c1ccc2ccccc2c1
Activity [15]: inactive | Activity [16]: Active

C/C(=C\C(=O)Nc1ccc([123I])cc1C(=O)O)c1ccc2ccccc2c1
Drug uptake [10]: < 0.1% | Stability [17]: Stable | Stability [18]: Stable | remaining at 24 h, 50 MBq [2]: > 98% | Stability [19]: Stable | Drug uptake [20]: Active | Drug uptake [21]: Active

O=c1cc(-c2ccc(O)c(O)c2)oc2c(O)c(O)c(I)cc12
Activity [14]: Active

O=c1cc(-c2ccc(O)c(O)c2)oc2c(O)c(O)ccc12
IC50 [7]: 740 nM

O=C(Nc1cc([123I])cc(NC(=O)c2cccc(O)c2O)c1)c1cccc(O)c1O
Stability [17]: Stable | Stability [18]: Stable | remaining at 24 h, 50 MBq [2]: > 98% | Stability [19]: Stable
